Measured values published in ChEMBL document CHEMBL4725317 (Bioorg Med Chem Lett, 2020).

Assays:
[1] = target: T1, Sodium/glucose cotransporter 2 (Homo sapiens) (UniProt P31639); experiment: Inhibition of human SGLT2 expressed in CHO cells assessed as reduction in [14C]-methyl-alpha -D-glucopyranoside accumulation at 0.3 uM relative to control; type: cell-based
T1 sequence (whole entry): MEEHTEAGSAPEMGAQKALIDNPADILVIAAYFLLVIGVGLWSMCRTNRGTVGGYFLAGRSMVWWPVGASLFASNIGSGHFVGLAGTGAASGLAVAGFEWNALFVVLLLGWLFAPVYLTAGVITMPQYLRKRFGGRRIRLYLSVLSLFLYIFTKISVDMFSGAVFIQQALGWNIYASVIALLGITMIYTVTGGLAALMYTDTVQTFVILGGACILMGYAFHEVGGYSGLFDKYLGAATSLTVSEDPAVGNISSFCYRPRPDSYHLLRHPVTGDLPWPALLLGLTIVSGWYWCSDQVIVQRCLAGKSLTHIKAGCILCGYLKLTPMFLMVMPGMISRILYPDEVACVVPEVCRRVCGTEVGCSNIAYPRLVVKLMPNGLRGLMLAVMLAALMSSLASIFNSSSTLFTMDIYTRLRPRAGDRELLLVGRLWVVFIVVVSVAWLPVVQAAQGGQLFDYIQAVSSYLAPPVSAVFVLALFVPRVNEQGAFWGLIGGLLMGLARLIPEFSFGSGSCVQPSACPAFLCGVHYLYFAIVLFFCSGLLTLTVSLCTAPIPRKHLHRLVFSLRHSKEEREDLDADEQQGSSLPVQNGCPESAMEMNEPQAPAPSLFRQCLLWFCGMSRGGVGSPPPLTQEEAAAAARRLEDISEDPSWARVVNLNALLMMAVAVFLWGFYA
Summary of the method: (§1)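 CHO cells expressing human SGLT1 or SGLT2; inhibition of [14C]methyl D-glucopyranoside (AMG) accumulation measured with test compound at 0.3 μM.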

[2] = target: T2, Sodium/glucose cotransporter 1 (Homo sapiens) (UniProt P13866); experiment: Inhibition of human SGLT1 expressed in CHO cells assessed as reduction in [14C]-methyl-alpha -D-glucopyranoside accumulation at 0.3 uM relative to control; type: cell-based; summary of the method: as §1
T2 sequence (whole entry): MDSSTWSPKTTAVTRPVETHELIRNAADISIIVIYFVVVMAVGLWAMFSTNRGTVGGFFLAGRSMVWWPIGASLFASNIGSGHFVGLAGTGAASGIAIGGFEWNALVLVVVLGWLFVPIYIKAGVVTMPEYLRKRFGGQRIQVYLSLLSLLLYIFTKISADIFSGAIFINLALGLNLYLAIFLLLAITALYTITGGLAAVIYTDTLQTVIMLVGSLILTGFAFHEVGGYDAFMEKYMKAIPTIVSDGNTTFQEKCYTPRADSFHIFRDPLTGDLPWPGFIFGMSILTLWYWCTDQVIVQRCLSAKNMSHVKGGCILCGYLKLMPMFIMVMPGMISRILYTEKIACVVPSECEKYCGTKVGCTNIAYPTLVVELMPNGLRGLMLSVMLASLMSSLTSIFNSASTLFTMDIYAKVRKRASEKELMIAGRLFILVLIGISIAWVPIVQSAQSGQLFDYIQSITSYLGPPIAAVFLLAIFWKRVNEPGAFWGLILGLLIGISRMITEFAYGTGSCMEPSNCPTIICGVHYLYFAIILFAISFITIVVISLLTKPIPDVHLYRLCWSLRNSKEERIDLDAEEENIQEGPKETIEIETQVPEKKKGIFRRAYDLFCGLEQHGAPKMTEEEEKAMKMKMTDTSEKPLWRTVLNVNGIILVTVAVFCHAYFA

[3] = Stability of compound in rat liver microsomes assessed as parent compound remaining at 1 uM measured at 10 mins in presence of NADPH; type: ADME, Microsome; conditions: for remaining at 10 min, 1 µM: liver microsomes, read-out: Stabilty
Summary of the method: (§2)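 Test compound at 1 μM with human, mouse or rat liver microsomes (0.5 mg/ml protein) plus NADPH cofactor; final solvents 0.01% DMSO, 0.05% acetonitrile; percent parent remaining at 10 min. Verapamil, cerivastatin and warfarin as positive controls. SD given when multiple batches were tested.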

[4] = Oral bioavailability in Sprague-Dawley rat at 10 mg/kg; type: ADME, organism-based; conditions: in vivo
Summary of the method: (§3)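 Male Sprague Dawley rats dosed 2 mg/kg IV (vehicle 20% HPbCD) or 10 mg/kg PO (vehicle 0.5% Methocel); pharmacokinetic parameters derived from plasma exposure.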

[5] = system: Rattus norvegicus; experiment: Hypoglycemic activity in overnight fasted Sprague-Dawley rat assessed as percent reduction in blood glucose AUC at 1 mg/kg, po measured after 4 hrs post glucose challenge by OGTT relative to control; type: functional; design: scale not given: the % may be the effect or the level left
Summary of the method: (§4)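 Overnight-fasted SD rats dosed orally at 1 or 10 mg/kg in 0.5% Methocel (vehicle controls) 60 min before oral glucose challenge. […] N=8 per group; mean ± SEM; one-way ANOVA-Dunnett.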

[6] = Volume of distribution at steady state in Sprague-Dawley rat at 2 mg/kg, iv or 10 mg/kg, po; type: ADME, organism-based; conditions: in vivo, read-out: Vdss; summary of the method: as §3
[7] = AUC (0 to infinity) in Sprague-Dawley rat at 2 mg/kg, iv or 10 mg/kg, po; type: ADME, organism-based; design: dose 10 mg/kg; conditions: in vivo; summary of the method: as §3
[8] = In vivo inhibition of SGLT1/2 in overnight fasted Sprague-Dawley rat assessed as amount of urinary glucose excretion assessed per 4 hrs at 1 mg/kg, po; type: functional; summary of the method: as §4
[9] = system: Rattus norvegicus; experiment: Hypoglycemic activity in overnight fasted Sprague-Dawley rat assessed as percent reduction in blood glucose AUC at 10 mg/kg, po measured after 4 hrs post glucose challenge by OGTT relative to control; type: functional; design: scale not given: the % may be the effect or the level left; summary of the method: as §4
[10] = Tmax in Sprague-Dawley rat at 2 mg/kg, iv or 10 mg/kg, po; type: ADME, organism-based; conditions: in vivo; summary of the method: as §3
[11] = Half life in Sprague-Dawley rat at 2 mg/kg, iv; type: ADME, organism-based; conditions: in vivo; summary of the method: as §3
[12] = Stability of compound in human liver microsomes assessed as parent compound remaining at 1 uM measured at 10 mins in presence of NADPH; type: ADME, Microsome; conditions: liver microsomes, read-out: Stabilty; summary of the method: as §2
[13] = system: Rattus norvegicus; experiment: In vivo inhibition of SGLT1/2 in overnight fasted po dosed Sprague-Dawley rat assessed as reduction in blood glucose by OGTT; type: functional, organism-based; conditions: dose mg/kg 1-10
[14] = Stability of compound in mouse liver microsomes assessed as parent compound remaining at 1 uM measured at 10 mins in presence of NADPH; type: ADME, Microsome; conditions: read-out: Stabilty; summary of the method: as §2
[15] = Cmax in Sprague-Dawley rat at 2 mg/kg, iv or 10 mg/kg, po; type: ADME, organism-based; design: dose 10 mg/kg; conditions: in vivo; summary of the method: as §3
[16] = Clearance in Sprague-Dawley rat at 2 mg/kg, iv or 10 mg/kg, po; type: ADME, organism-based; conditions: in vivo; summary of the method: as §3

Compound	inhibition [1] [%]	inhibition [2] [%]	remaining at 10 min, 1 µM [3] [%]	remaining at 10 min, 1 µM [12] [%]	remaining at 10 min, 1 µM [14] [%]	also measured
COc1cc(O)c([C@@H]2O[C@H](CO)[C@@](C)(F)[C@H](O)[C@H]2O)cc1Cc1ccc2c(c1)CCCO2	67	31				
COc1cc(Cl)c(Cc2ccc3c(c2)OCCO3)cc1[C@@H]1O[C@H](CO)C(F)(F)[C@H](O)[C@H]1O	78	37				
COc1ccc(Cc2cc([C@@H]3O[C@H](CO)C(F)(F)[C@H](O)[C@H]3O)c(O)cc2Cl)cc1			58	90	97	bioavailability [4]: 17.4%; Activity [5]: 38.4%; Vd [6]: 1.89 L/kg; AUC(0-inf) [7]: 2700 ng·h/mL; Activity [8]: 0.099 g; Activity [9]: 62.8%; Tmax [10]: 0.42 h; half-life [11]: 4.85 h; inhibition [13]: Dose-dependent effect; Cmax [15]: 549 ng/mL; clearance [16]: 10.9 mL/min/kg
COc1cc(Cl)c(Cc2cc3ccccc3s2)cc1[C@@H]1O[C@H](CO)C(F)(F)[C@H](O)[C@H]1O				65	37	Stabilty ([3]; microsomes, 10 min, 1 µM): 123%
COc1cc(O)c([C@@H]2O[C@H](CO)C(F)(F)[C@H](O)[C@H]2O)cc1Cc1cc2ccccc2s1			98	103	111	
OC[C@H]1O[C@@H](c2cc(Cc3ccc4c(c3)OCCO4)c(Cl)cc2O)[C@H](O)[C@@H](O)C1(F)F			18	96	74	
COc1cc(OC)c([C@@H]2O[C@H](CO)[C@@](C)(F)[C@H](O)[C@H]2O)cc1Cc1ccc2c(c1)OCCO2	59	25				
